Published values of several laboratories.
Lines come from different studies, so protocols differ.
Target: Mitogen-activated protein kinase 6 (MAPK6, Homo sapiens, UniProt Q16659)

Structure (SMILES)	observed	method	tested at	remaining binding
O=C(NCCCN1CCOCC1)c1ccc(Nc2nccc(-c3cc4ccccc4s3)n2)cc1	binding	competition with immobilised ligand	1 µM	48%
COc1ncc2cc3ccccc3nc2c1C#N	cell-free assay	competition with immobilised ligand	5 µM	90%
CN(C)c1nccc(-c2cnc3ncccn23)n1	binding	–	1 µM	93%
CNC(=O)[C@@H]1CC[C@@H](n2c(-c3ccc4cnccc4c3)nc3ccc(C(=O)NCc4cccc(C(N)=O)c4)cc32)C1	binding	competition with immobilised ligand	1 µM	100%
N[C@@H]1CCN(c2nccc(-c3cnn4ncccc34)n2)C1	binding	–	1 µM	100%
C[C@@H](c1cccc(C#N)c1)n1cc(Cl)cc(C(N)=O)c1=N	cell-free assay	competition with immobilised ligand	1 µM	100%
COc1cnc(Nc2cccc(S(N)(=O)=O)c2)nc1N1CCN(c2ccccc2)C(=O)C1	binding	competition with immobilised ligand	1 µM	100%
O=C(Nc1c[nH]nc1C(=O)NC1CCNCC1)c1cc(F)cc(F)c1	binding	competition with immobilised ligand	1 µM	89%
Cc1cnn2ncc(-c3ccnc(N(C)C)n3)c2c1	binding	–	1 µM	98%
N#CC1(c2ccccn2)CCN(Cc2cc(C(=O)N3CCCC3)c(=O)n3ccccc23)CC1	cell-free assay	competition with immobilised ligand	1 µM	79%
O=C(c1ccc(Nc2nccc(-c3cc4ccccc4s3)n2)cc1)N1CCC(N2CCCC2)CC1	binding	competition with immobilised ligand	1 µM	11%
F[C@@H]1CCN(c2nccc(-c3cnn4ncccc34)n2)C1	binding	–	1 µM	74%
CS(=O)(=O)N1CCCC(NC(=O)[C@H](CCC2CCCCC2)NC(=O)c2ccc(CNC(=O)c3cnc4ccccn34)cc2)C1 (stereo partly shown)	cell-free assay	competition with immobilised ligand	0.1 µM	96%
CN(C)c1nccc(-c2cnn3ncccc23)n1	binding	–	1 µM	100%
Cc1c[nH]c2nccc(Oc3c(F)cc(Nc4cc(Cl)nc(N)n4)cc3F)c12	cell-free assay	competition with immobilised ligand	0.1 µM	95%
C=CC(=O)N1CCC(C(=O)NCC(=O)N2CCN(c3nc(-c4cnc(N)nc4C(F)F)nc(N4CCOCC4)n3)CC2)CC1	binding	competition with immobilised ligand	1 µM	96%
Cn1nc(C(=O)NCc2ccc(C(=O)O)cc2)cc1-c1ccc2[nH]ccc2c1	cell-free assay	competition with immobilised ligand	0.1 µM	100%
c1cncc(-c2cccc(Nc3nccc(NC4CCCCC4)n3)c2)c1	binding	competition with immobilised ligand	10 µM	100%
C[C@@H](c1ccc(-n2cnc3c(N)ncnc32)cc1)N1CCc2nn(C)c(Cc3ccccc3)c2C1=O	binding	competition with immobilised ligand	0.1 µM	93%
C[C@@H]1CCN(c2nccc(-c3cnn4ncccc34)n2)C1	binding	–	1 µM	100%
Cc1nc(C2CCN(C(=O)c3ccc(OC(F)(F)F)cc3N)CC2)c2ncc(N3CCN(C)CC3)cc2n1	cell-free assay	competition with immobilised ligand	1 µM	100%
Cc1cnc(Nc2ccc(C(=O)N3CCC(N4CCCC4)CC3)cc2)nc1-c1cc2ccccc2s1	binding	competition with immobilised ligand	1 µM	0.1%
